Structures are written as SMILES. pEC50, pIC50: −log10 of the molar value. Converted amounts (≈) assume the structure as drawn.

System in one data set: not listed separately
The data set can be described thus: Metabolic stability in mouse plasma assessed as compound remaining at 1 uM after 60 mins by LC-MS/MS analysis. Particulars: read-out: Stability. It is filed as ADME, cell-free. An outline of the steps: (§1)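 A 30 mM DMSO stock was diluted to 100 µM in acetonitrile, then spiked into thawed mouse plasma (1 µM final) and incubated at 37 °C. Aliquots were precipitated in acetonitrile containing buspirone, shaken 5 min and centrifuged at 4000g for 10 min. Supernatant was analysed by LC-MS/MS. Percent remaining = concentration at each time / t0 concentration × 100; mean of at least three experiments.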
Regarding `CCn1c(CCCc2ccc(OC(C)(C)C(=O)NS(=O)(=O)c3cccnc3)cc2)nn(Cc2ccc(C(C)(C)C)cc2)c1=O`, the remaining at 1 h, 1 µM stood at 75.2%.
As for `CCn1c(CCCc2ccc(OC(C)(C)C(=O)NS(=O)(=O)c3ccc(C(F)(F)F)cc3)cc2)nn(Cc2ccc(C(C)(C)C)cc2)c1=O`, the remaining at 1 h, 1 µM worked out at 105%.
Same read-out and setting: then `CCn1c(CCCc2ccc(OC(C)(C)C(=O)NS(=O)(=O)C3CC3)cc2)nn(Cc2ccc(C(C)(C)C)cc2)c1=O`, with 0.1%; and `CCn1c(CCCc2ccc(OC(C)(C)C(=O)NS(=O)(=O)c3ccc(C)cc3)cc2)nn(Cc2ccc(C(C)(C)C)cc2)c1=O`, with 63.7%; and `CCn1c(CCCc2ccc(OC(C)(C)C(=O)NS(=O)(=O)C3CCCCC3)cc2)nn(Cc2ccc(C(C)(C)C)cc2)c1=O`, with 43.6%.
On to `CCn1c(CCCc2ccc(CC(C)(C)C(=O)NS(=O)(=O)c3ccccc3)cc2)nn(Cc2ccc(C(C)(C)C)cc2)c1=O`, for which the remaining at 1 h, 1 µM came out at 62.3%.
Regarding `CCn1c(CCCc2ccc(OC(C)(C)C(=O)NS(=O)(=O)c3ccc(C(C)C)cc3)cc2)nn(Cc2ccc(C(C)(C)C)cc2)c1=O`, the remaining at 1 h, 1 µM turned out to be 81.9%.
On the same count and under the same terms, then `CCn1c(CCCc2ccc(OC(C)(C)C(=O)NS(=O)(=O)c3ccccc3)cc2)nn(Cc2ccc(C(C)(C)C)cc2)c1=O`, with 0.7%; and `CCn1c(CCCc2ccc(OC(C)(C)C(=O)NS(=O)(=O)C3=CCOC=C3)cc2)nn(Cc2ccc(C(C)(C)C)cc2)c1=O`, with 86.5%; and `CCn1c(CCCc2ccc(OC(C)(C)C(=O)NS(=O)(=O)C3CCCC3)cc2)nn(Cc2ccc(C(C)(C)C)cc2)c1=O`, with 7%.
Same read-out and setting: then `CCn1c(CCCc2ccc(OC(C)(C)C(=O)NS(=O)(=O)c3ccoc3)cc2)nn(Cc2ccc(C(C)(C)C)cc2)c1=O`, with 66.6%.

The next data set has as its target T1, Peroxisome proliferator-activated receptor alpha (Homo sapiens, UniProt Q07869).
T1 sequence (Q07869 whole entry): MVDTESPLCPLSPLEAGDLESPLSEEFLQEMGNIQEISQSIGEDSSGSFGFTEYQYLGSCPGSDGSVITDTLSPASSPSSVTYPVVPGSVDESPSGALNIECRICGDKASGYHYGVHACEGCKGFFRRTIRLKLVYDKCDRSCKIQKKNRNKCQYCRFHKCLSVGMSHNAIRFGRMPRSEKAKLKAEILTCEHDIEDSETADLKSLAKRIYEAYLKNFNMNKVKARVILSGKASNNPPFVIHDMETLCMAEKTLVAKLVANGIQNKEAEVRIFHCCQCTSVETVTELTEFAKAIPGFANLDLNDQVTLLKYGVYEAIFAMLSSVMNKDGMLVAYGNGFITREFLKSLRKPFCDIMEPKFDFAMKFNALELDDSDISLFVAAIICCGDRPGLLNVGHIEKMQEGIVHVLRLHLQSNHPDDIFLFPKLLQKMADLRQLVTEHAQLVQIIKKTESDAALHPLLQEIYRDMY
The data set can be described thus: Agonist activity at human PPAR-alpha.
Conditions: not given
On to `C/C(=C/C(=O)c1ccccc1)N[C@@H](Cc1ccc(OCCc2nc(-c3ccccc3)oc2C)cc1)C(=O)O`, for which the pEC50 (usually −log10 of the EC50, conventionally taken in molar units) is 6.62.

System in another data set: not listed separately
In words: (§2) Metabolic stability in mouse plasma assessed as compound remaining at 1 uM after 24 hrs by LC-MS/MS analysis. Particulars: read-out: Stability. It is filed as ADME, cell-free. An outline of the steps:
as §1
As to `CCn1c(CCCc2ccc(OC(C)(C)C(=O)NS(=O)(=O)c3cccnc3)cc2)nn(Cc2ccc(C(C)(C)C)cc2)c1=O`, the remaining at 24 h, 1 µM was 0.2%.
On to `CCn1c(CCCc2ccc(-c3ccc(NS(C)(=O)=O)cn3)cc2)nn(Cc2ccc(C(C)(C)C)cc2)c1=O`, for which the remaining at 24 h, 1 µM is 105%.
As to `CCn1c(CCCc2ccc(OC(C)(C)C(=O)NS(=O)(=O)c3ccc(C(F)(F)F)cc3)cc2)nn(Cc2ccc(C(C)(C)C)cc2)c1=O`, the remaining at 24 h, 1 µM is 53.7%.
Regarding `CCn1c(CCCc2ccc(-c3ncc(NS(=O)(=O)c4ccccc4)cn3)cc2)nn(Cc2ccc(C(C)(C)C)cc2)c1=O`, the remaining at 24 h, 1 µM stood at 119%.
As for `CCn1c(CCCc2ccc(OC(C)(C)C(=O)NS(=O)(=O)c3ccc(C(C)C)cc3)cc2)nn(Cc2ccc(C(C)(C)C)cc2)c1=O`, the remaining at 24 h, 1 µM amounted to 2.7%.

Another data set concerns Plasma. The description is as §2. It is filed as ADME, cell-free. Particulars: 24 h, 1 µM. An outline of the steps:
as §1
For `CCn1c(CCCc2ccc(-c3cccc(NS(=O)(=O)c4ccccc4)c3)cc2)nn(Cc2ccc(C(C)(C)C)cc2)c1=O`, the Stability is 136%.
On to `CCn1c(CCCc2ccc(-c3cnc(NS(=O)(=O)c4ccccc4)cn3)cc2)nn(Cc2ccc(C(C)(C)C)cc2)c1=O`, for which the Stability stood at 131.2%.
Still for that read-out and setting: then `CCn1c(CCCc2ccc(-c3ccc(NS(=O)(=O)c4ccccc4)nc3)cc2)nn(Cc2ccc(C(C)(C)C)cc2)c1=O`, with 128.7%; and `CCn1c(CCCc2ccc(-c3ccc(NS(=O)(=O)c4ccccc4)cc3)cc2)nn(Cc2ccc(C(C)(C)C)cc2)c1=O`, with 124.7%; and `CCn1c(CCCc2ccc(-c3ccc(NS(=O)(=O)Cc4ccccc4)cc3)cc2)nn(Cc2ccc(C(C)(C)C)cc2)c1=O`, with 133.9%.

System in the next data set: not listed separately
The data set can be described thus: Solubility of the compound in aqueous buffer at pH 7.4 after 24 hrs by LC-MS/MS analysis. It is filed as physicochemical.
Conditions: not given
An outline of the steps:
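Compound from a 10 mM DMSO stock was added to pH 7.4 buffer, vortexed 2 min, then shaken on an orbital shaker for 24 h at room temperature. Samples were then vacuum-filtered through a polycarbonate membrane before measurement.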
As to `CCn1c(CCCc2ccc(-c3cccc(NS(=O)(=O)c4ccccc4)c3)cc2)nn(Cc2ccc(C(C)(C)C)cc2)c1=O`, the concentration in solution (solubility at 24 h) was 0.037 µM (≈ 0.0225 µg/mL).
Same read-out and setting: then `CCn1c(CCCc2ccc(-c3cnc(NS(=O)(=O)c4ccccc4)cn3)cc2)nn(Cc2ccc(C(C)(C)C)cc2)c1=O`, with 4.9 µM (≈ 2.99 µg/mL); and `CCn1c(CCCc2ccc(-c3ccc(NS(C)(=O)=O)cn3)cc2)nn(Cc2ccc(C(C)(C)C)cc2)c1=O`, with 0.423 µM (≈ 0.232 µg/mL); and `CCn1c(CCCc2ccc(-c3ccc(NS(=O)(=O)c4ccccc4)nc3)cc2)nn(Cc2ccc(C(C)(C)C)cc2)c1=O`, with 0.014 µM (≈ 0.00854 µg/mL).
As to `CCn1c(CCCc2ccc(-c3ncc(NS(=O)(=O)c4ccccc4)cn3)cc2)nn(Cc2ccc(C(C)(C)C)cc2)c1=O`, the concentration in solution (solubility at 24 h) came to 0.091 µM (≈ 0.0556 µg/mL).
In the case of `CCn1c(CCCc2ccc(-c3ccc(NS(=O)(=O)c4ccccc4)cc3)cc2)nn(Cc2ccc(C(C)(C)C)cc2)c1=O`, the solubility (commonly how much of the substance goes into solution per volume) at 24 h is 0.018 µM (≈ 0.011 µg/mL). This solubility at 24 h lies about 5.1-fold lower than the previous one.
`CCn1c(CCCc2ccc(-c3ccc(NS(=O)(=O)Cc4ccccc4)cc3)cc2)nn(Cc2ccc(C(C)(C)C)cc2)c1=O`: the concentration in solution (solubility at 24 h) came to 0.012 µM (≈ 0.00747 µg/mL).

System in a further data set: not listed separately
The data set can be described thus: Metabolic stability in mouse plasma assessed as compound remaining at 1 uM after 30 mins by LC-MS/MS analysis. It counts as ADME, cell-free. Particulars: read-out: Stability. An outline of the steps:
as §1
Consider `CCn1c(CCCc2ccc(OC(C)(C)C(=O)NS(=O)(=O)c3cccnc3)cc2)nn(Cc2ccc(C(C)(C)C)cc2)c1=O`, for which the remaining at 0.5 h, 1 µM is 82.4%.
On the same count and under the same terms, then `CCn1c(CCCc2ccc(OC(C)(C)C(=O)NS(=O)(=O)c3ccc(C(F)(F)F)cc3)cc2)nn(Cc2ccc(C(C)(C)C)cc2)c1=O`, with 103%; and `CCn1c(CCCc2ccc(OC(C)(C)C(=O)NS(=O)(=O)C3CC3)cc2)nn(Cc2ccc(C(C)(C)C)cc2)c1=O`, with 1.7%.
The same measure, in the same setting: then `CCn1c(CCCc2ccc(OC(C)(C)C(=O)NS(=O)(=O)c3ccc(C)cc3)cc2)nn(Cc2ccc(C(C)(C)C)cc2)c1=O`, with 73.1%; and `CCn1c(CCCc2ccc(OC(C)(C)C(=O)NS(=O)(=O)C3CCCCC3)cc2)nn(Cc2ccc(C(C)(C)C)cc2)c1=O`, with 60.5%.
Regarding `CCn1c(CCCc2ccc(CC(C)(C)C(=O)NS(=O)(=O)c3ccccc3)cc2)nn(Cc2ccc(C(C)(C)C)cc2)c1=O`, the remaining at 0.5 h, 1 µM is 80%.
In the case of `CCn1c(CCCc2ccc(OC(C)(C)C(=O)NS(=O)(=O)c3ccc(C(C)C)cc3)cc2)nn(Cc2ccc(C(C)(C)C)cc2)c1=O`, the remaining at 0.5 h, 1 µM came to 89.5%.
As to `CCn1c(CCCc2ccc(OC(C)(C)C(=O)NS(=O)(=O)c3ccccc3)cc2)nn(Cc2ccc(C(C)(C)C)cc2)c1=O`, the remaining at 0.5 h, 1 µM amounted to 6.7%.
On the same count and under the same terms, then `CCn1c(CCCc2ccc(OC(C)(C)C(=O)NS(=O)(=O)C3=CCOC=C3)cc2)nn(Cc2ccc(C(C)(C)C)cc2)c1=O`, with 86.9%; and `CCn1c(CCCc2ccc(OC(C)(C)C(=O)NS(=O)(=O)C3CCCC3)cc2)nn(Cc2ccc(C(C)(C)C)cc2)c1=O`, with 21%; and `CCn1c(CCCc2ccc(OC(C)(C)C(=O)NS(=O)(=O)c3ccoc3)cc2)nn(Cc2ccc(C(C)(C)C)cc2)c1=O`, with 75.4%.

The target in the next data set is T1, Peroxisome proliferator-activated receptor alpha. In words: Antagonist activity at human PPAR-alpha assessed as inhibition of GW7647-induced effect after overnight incubation by cell-based luciferase reporter gene assay.
Conditions: not given
Background: In a reporter assay the amount or activity of a reporter protein is the signal.
Take `CCn1c(CCCc2ccc(-c3cccc(NS(=O)(=O)c4ccccc4)c3)cc2)nn(Cc2ccc(C(C)(C)C)cc2)c1=O`: the pIC50 (usually the IC50 on a negative log10 scale, so that one unit is a factor of ten) was 6.41.
With `CCn1c(CCCc2ccc(OC(C)(C)C(=O)NS(=O)(=O)c3cccnc3)cc2)nn(Cc2ccc(C(C)(C)C)cc2)c1=O`, the pIC50 is 7.10.
Consider `CCn1c(CCCc2ccc(-c3cnc(NS(=O)(=O)c4ccccc4)cn3)cc2)nn(Cc2ccc(C(C)(C)C)cc2)c1=O`, for which the pIC50 is 6.66.
The same measure, in the same setting: then `CCn1c(CCCc2ccc(-c3ccc(NS(C)(=O)=O)cn3)cc2)nn(Cc2ccc(C(C)(C)C)cc2)c1=O`, with 6.95; and `CCn1c(CCCc2ccc(OC(C)(C)C(=O)NS(=O)(=O)c3ccc(C(F)(F)F)cc3)cc2)nn(Cc2ccc(C(C)(C)C)cc2)c1=O`, with 7.47.
With `CCn1c(CCCc2ccc(-c3ccc(NS(=O)(=O)c4ccccc4)nc3)cc2)nn(Cc2ccc(C(C)(C)C)cc2)c1=O`, the pIC50 is 6.91.
In the case of `CCn1c(CCCc2ccc(OC(C)(C)C(=O)NS(=O)(=O)C3CC3)cc2)nn(Cc2ccc(C(C)(C)C)cc2)c1=O`, the negative-log IC50 (pIC50) is 8.18.
On to `CCn1c(CCCc2ccc(OC(C)(C)C(=O)NS(=O)(=O)c3ccc(C)cc3)cc2)nn(Cc2ccc(C(C)(C)C)cc2)c1=O`, for which the pIC50 was 8.55.
On to `CCn1c(CCCc2ccc(OC(C)(C)C(=O)NS(=O)(=O)C3CCCCC3)cc2)nn(Cc2ccc(C(C)(C)C)cc2)c1=O`, for which the pIC50 is 8.52.
Consider `CCn1c(CCCc2ccc(-c3ncc(NS(=O)(=O)c4ccccc4)cn3)cc2)nn(Cc2ccc(C(C)(C)C)cc2)c1=O`, for which the pIC50 was 6.94.
With `CCn1c(CCCc2ccc(CC(C)(C)C(=O)NS(=O)(=O)c3ccccc3)cc2)nn(Cc2ccc(C(C)(C)C)cc2)c1=O`, the pIC50 is 7.22.
Regarding `CCn1c(CCCc2ccc(OC(C)(C)C(=O)NS(=O)(=O)c3ccc(C(C)C)cc3)cc2)nn(Cc2ccc(C(C)(C)C)cc2)c1=O`, the pIC50 is 7.89.
On the same count and under the same terms, then `CCn1c(CCCc2ccc(-c3ccc(NS(=O)(=O)c4ccccc4)cc3)cc2)nn(Cc2ccc(C(C)(C)C)cc2)c1=O`, with 7.68.
In the case of `CCn1c(CCCc2ccc(OC(C)(C)C(=O)NS(=O)(=O)C3=CCOC=C3)cc2)nn(Cc2ccc(C(C)(C)C)cc2)c1=O`, the pIC50 was 7.38.
Still for that read-out and setting: then `CCn1c(CCCc2ccc(OC(C)(C)C(=O)NS(=O)(=O)C3CCCC3)cc2)nn(Cc2ccc(C(C)(C)C)cc2)c1=O`, with 8.34.
Same read-out and setting: then `CCn1c(CCCc2ccc(-c3ccc(NS(=O)(=O)Cc4ccccc4)cc3)cc2)nn(Cc2ccc(C(C)(C)C)cc2)c1=O`, with 6.51; and `CCn1c(CCCc2ccc(OC(C)(C)C(=O)NS(=O)(=O)c3ccoc3)cc2)nn(Cc2ccc(C(C)(C)C)cc2)c1=O`, with 7.11.

Source of the values: ChEMBL document CHEMBL3259631, “Identification of the first potent, selective and bioavailable PPARα antagonist” (Bioorg Med Chem Lett, 2014).
